In the library only some 3% were active in any assay of this set; here they are far more common.
KLK7 zymogen act = proKLK7 (human) activation, primary screen; 0.9% of 370,000 active; P49862; activation, % at 7 µM; purified proKLK7, EDANS-DABCYL substrate fluorescence; 100% is mature enzyme control, 0% vehicle;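 active = activation above the mean of all tested compounds plus 3 SD, computed per campaign excluding outliers beyond control limits, cut at about 13% in these data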
PLC-gamma1 inh = PLC-gamma1 (human) inhibition, primary screen; purified PLC-gamma1, fluorogenic substrate, fluorescence; inhibition, % at 12.2 µM; 0.84% of 370,000 active; AID 720700; in the data active = inhibition above about 9.5%
CendR NRP1 mod = alters CendR peptide binding to human NRP-1; FAM-RPARPAR peptide binding to NRP-1, fluorescence polarization; inhibition, % at 25 µM; 0.85% of 360,000 active; AID 602438; O14786;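 active = inhibition or corrected inhibition above about 18%, plus a signal ratio from 0.5 to 1.5, limit read from the data, passing the limit was not always enough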
Tn7 DDE FP = DD(E)-Tn7 binding inhibition, primary FP screen; P02675; FP displacement of FITC-Tn7 peptide from fibrin DD(E); 0% = median of compound wells per plate; inhibition, % at 8.3 µM; 0.13% of 370,000 active;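 active = inhibition above the mean of compounds falling within the control limits plus 3 SD of them, cut at about 14% in these data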
Target sequence (P02675 whole entry, looked up): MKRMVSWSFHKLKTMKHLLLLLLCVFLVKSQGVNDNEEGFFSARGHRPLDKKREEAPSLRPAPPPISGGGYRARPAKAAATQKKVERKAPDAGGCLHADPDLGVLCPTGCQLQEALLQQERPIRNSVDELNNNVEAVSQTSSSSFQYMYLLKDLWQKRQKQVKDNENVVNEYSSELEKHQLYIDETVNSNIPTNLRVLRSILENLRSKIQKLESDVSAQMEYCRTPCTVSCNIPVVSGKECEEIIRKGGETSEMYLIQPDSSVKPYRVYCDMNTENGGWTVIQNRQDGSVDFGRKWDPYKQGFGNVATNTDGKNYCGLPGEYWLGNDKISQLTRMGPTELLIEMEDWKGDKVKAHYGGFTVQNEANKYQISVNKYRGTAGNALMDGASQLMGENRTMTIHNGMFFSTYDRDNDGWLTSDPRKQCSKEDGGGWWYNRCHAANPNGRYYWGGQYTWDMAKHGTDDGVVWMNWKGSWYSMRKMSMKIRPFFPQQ
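Test system: human clot-derived fibrin DD(E) complex / Quantity: 2 µM final DD(E) protein / Incubation: 10 min plus 3 h, room temperature / Measured by: fluorescence polarization / Benchmarks: high control of 10 µM Aha-Tn7 peptide / Replicates: singlicate testing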
PLC-beta3 inh = PLC-beta3 (human) inhibition, primary screen; 0.18% of 370,000 active; inhibition, % at 12.2 µM; Q01970; Purified PLC-beta3, fluorogenic substrate, fluorescence; in the data active = inhibition above about 11%
Tn6 DDE FP = inhibitors of Tn6 peptide binding to human fibrin DD(E); 0.21% of 370,000 active; P02675; Fibrin DD(E) TRITC-Tn6 fluorescence polarization displacement; inhibition, % at 8.3 µM; AID 720509;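 active = inhibition above a per-campaign cutoff: mean of compounds within control limits plus 3 SD, cut at about 15% in these data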
Large screens that a line does not name were inactive; ! = a repeat was not active.

Cc1ccc(NC(=O)c2cccc(Cl)c2)nc1	CendR NRP1 mod 25
COc1cc(/C=N/NS(=O)(=O)c2ccc(C)c([N+](=O)[O-])c2)cc([N+](=O)[O-])c1O	none
CCCCCCCCN1C(=O)[C@@H](CC(=O)N2CCSCC2)C[C@@]2(C(=O)OC)C1=C[C@H](C(C)(C)C)O[C@@H]2C	none (no result: CendR NRP1 mod)
CC(C)(C)c1ccc(-c2nnc3sc(COc4ccccc4)nn23)cc1	none (no result: CendR NRP1 mod)
CC(c1ccccc1)n1cc(C(=O)N2CCCC2)nn1 (stereo unspecified)	none (no result: CendR NRP1 mod)
COc1ccc2c(c1)NC(=O)[C@@]2(CCN1C(=O)c2ccccc2C1=O)c1[nH]c2ccccc2c1CCN1C(=O)c2ccccc2C1=O	none (no result: KLK7 zymogen act, CendR NRP1 mod)
O=C(NCc1ccc(Cl)cc1)C1CCC(=O)N(C2CC2)C1 (stereo unspecified)	CendR NRP1 mod 20
CCOC(=O)c1c(C)oc2cc(Cl)c(O)c(CN(C)C)c12	none
CC(C)CCN(C)C1CCN(C(=O)Nc2ccccc2)CC1	none (no result: CendR NRP1 mod)
CC(C)(C)OC(=O)NCCCC[C@H](NC(=O)c1[nH]cnc1C(=O)Nc1ccc(Cl)cc1)C(=O)OC(C)(C)C	none (no result: KLK7 zymogen act, PLC-gamma1 inh, Tn7 DDE FP, PLC-beta3 inh, Tn6 DDE FP)
Cc1ccc(C(=O)N2CCN(C34CC5CC(CC(C5)C3)C4)CC2)o1	CendR NRP1 mod 25
CCOC(=O)c1csc(COc2ccc(OC)cc2)n1	CendR NRP1 mod 30
CC(C)CN1C(=O)[C@]2(CC(=O)N(C)C2c2ccccc2)c2cc(-n3cc(CCc4ccccc4)nn3)ccc21 (stereo partly specified)	none (no result: CendR NRP1 mod)
COc1ccc(CCN(Cc2cccs2)S(=O)(=O)c2ccc(C)c(C)c2)cc1OC	none (no result: CendR NRP1 mod)
CCCCCC[C@@H](CN(CCCC)S(C)(=O)=O)c1ccccc1	none (no result: CendR NRP1 mod)
O=C(CSc1nnc(-c2cccs2)o1)OC1CCCCC1	CendR NRP1 mod 34
CS(=O)(=O)c1ccccc1C(=O)Nc1ccc(-c2nc3ccccc3[nH]2)cc1	none
COc1ccc(N2CCN(C3CCCN(C(=O)CN4CCCCC4=O)C3)CC2)cc1 (stereo unspecified)	none
COc1cccc(OC)c1NC(=O)OCCN1CCCC12CCC(c1ccccc1)CC2 (stereo unspecified)	none (no result: KLK7 zymogen act, CendR NRP1 mod)
O=C(Cn1cc(C(F)(F)F)cc(Cl)c1=O)Nc1cc(S(=O)(=O)N2CCOCC2)ccc1Cl	CendR NRP1 mod 22
OCCCn1c(C2CCCN2c2nc(-c3ccc(Cl)cc3)cs2)nc2cc(Cl)c(N3CCCCC3)cc21 (stereo unspecified)	CendR NRP1 mod 30
COc1cc(CCC(N)c2cccc(O)c2)cc(OC)c1OC (stereo unspecified)	CendR NRP1 mod 26
Cc1ccc(S(=O)(=O)N2CCOCC2)cc1NCC(=O)Nc1ccc(OC(F)(F)F)cc1	CendR NRP1 mod 20
COc1ccc(Cl)cc1NC(=O)c1cccc(-n2cnnn2)c1	CendR NRP1 mod 22
Cc1c(NC(=O)CSc2nc(N)cc(N)n2)c(=O)n(-c2ccccc2)n1C	CendR NRP1 mod 20
CCOC(=O)C1=CCN(S(=O)(=O)c2ccc(C)cc2)C1c1ccc(C(C)C)cc1 (stereo unspecified)	CendR NRP1 mod 28
COc1ccccc1CNC(=O)c1cc(-c2ccccc2)nn1Cc1cc(C)no1	CendR NRP1 mod 27
O=C1CCn2c1c(O)c1ccccc1c2=O	none
CC(=O)Nc1c(-c2ccc(F)cc2)nc2ncccn12	none (no result: CendR NRP1 mod)
Brc1ccc(Sc2cnc3ccccc3n2)cc1	CendR NRP1 mod 22.6
COc1cc2c(=O)n(Cc3ccccc3)c(=O)n(CC(=O)NCCc3ccccc3)c2cc1OC	PLC-gamma1 inh 9.5
CCOC(=O)c1[nH]c2cc3c(cc2c1NC(=O)CN1CCC2(CC1)OCCO2)OCO3	none
CCCN(C(=O)CSc1cc(-c2ccccc2)c2ccc(OC)cc2n1)C1CCS(=O)(=O)C1 (stereo unspecified)	none
COc1cccc(CC(=O)OCC(=O)N(C)CC(=O)Nc2ccccc2Cl)c1	CendR NRP1 mod 20
C/C(C=NNC(=O)CSc1nc2ccccc2n1C)=C\c1ccccc1	none (no result: CendR NRP1 mod)
O=C(CCc1ccccc1)N[C@H]1[C@H](O)CCC[C@@]12C(=O)N(Cc1ccccc1)c1ccc(-c3ccccc3)cc12	none (no result: CendR NRP1 mod)
CCN(CC)CCCNC(=O)C1c2ccccc2C(=O)N1Cc1ccc(C)cc1 (stereo unspecified)	CendR NRP1 mod 19
Cc1c(NC(=O)COC(=O)C2(c3ccc(F)cc3)CCCC2)c(=O)n(-c2ccccc2)n1C	CendR NRP1 mod 22
CN(C)CCCN1C(=O)c2cccc3c(Br)ccc(c23)C1=O	CendR NRP1 mod 25
Cc1ccc2c(c1)c1c(c(=O)n(-c3ccccc3C)c(=O)n1CC(=O)NCC1CCCO1)n2C (stereo unspecified)	CendR NRP1 mod 31
CCCCC#Cc1cncc(C(=O)N/N=C/c2cccc(OC)c2)c1	CendR NRP1 mod 38
COc1ccc(CNC(=O)CN2C(=O)CSc3ccc(S(=O)(=O)N4CCOCC4)cc32)cc1	CendR NRP1 mod 33
CCCCn1c(SCC(=O)Nc2cc(C)on2)nnc1-c1ccncc1	none
O=C(NCC1CCCO1)c1ccc(Oc2ccc([N+](=O)[O-])cc2)cc1 (stereo unspecified)	none
CCCC(=O)N1CCC[C@]2(CC[C@@H](CCC(=O)OCC)O2)C1	none (no result: CendR NRP1 mod)
COCCNc1nc(-c2cc(-c3ccccc3)on2)cc(C(C)C)n1	CendR NRP1 mod 26
CN1C[C@@H]2[C@@H]3C(=O)N(Cc4ccccc4)C(=O)[C@@H]3[C@](C)(C1=O)N2C(=O)c1ccc(Cl)cc1	CendR NRP1 mod 31
CC(Sc1nnc(-c2cccnc2)o1)C(=O)NC1CCCC1 (stereo unspecified)	CendR NRP1 mod 22
CCOC(=O)C1=C[C@@H](C(C)(C)C)N(S(=O)(=O)c2ccc([N+](=O)[O-])cc2)[C@H]1c1ccccc1	CendR NRP1 mod 23
CN(C(=O)c1cccc(NC(=O)Cc2cccc(NC(=O)C3CCN(C(=O)C4CC4)CC3)c2)c1)C1CC1	PLC-gamma1 inh 13
CC(C)CNC1=CC(=O)CC(c2ccco2)C1 (stereo unspecified)	none
O=C(Cn1c(-c2cncs2)nc2ccccc21)N1CCCCC1	none (no result: CendR NRP1 mod)
CCCCCCCCN1C(=O)[C@@H](CC(=O)N2CCCC2)C[C@@]2(C(=O)OC)C1=C[C@H](COCc1ccccc1)O[C@@H]2C	none (no result: CendR NRP1 mod)
CCC(=O)N1CCN(c2ccccc2NC(=O)c2ccc(-c3cccc([N+](=O)[O-])c3)o2)CC1	none
CCCCCCCCN1C(=O)[C@@H](CC(=O)NCCCOC)C[C@@]2(C(=O)OC)C1=C[C@H](COCc1ccccc1)O[C@@H]2C	none (no result: CendR NRP1 mod)
N#Cc1ccccc1N1CCN(S(=O)(=O)c2ccc3c(c2)CCC(=O)N3)CC1	none (no result: CendR NRP1 mod)
COc1ccc(C2=C/C(=C\c3ccc(OC(C)=O)cc3)C(=O)O2)cc1	CendR NRP1 mod 108
c1ccc(SCCc2ccncc2)cc1	none
COc1ccc(N(C(=O)c2cccnc2)S(=O)(=O)c2ccccc2)cc1	CendR NRP1 mod 23.6
COC(=O)C(C)(C)NC(=O)c1cccs1	none
N=C1CCC(=N)c2c1c(O)c1ccccc1c2O	CendR NRP1 mod 27 (no result: KLK7 zymogen act, PLC-gamma1 inh, Tn7 DDE FP, PLC-beta3 inh, Tn6 DDE FP)
CCOC(=O)[C@@]12CCC3=C1N(CCC3)C(=O)[C@H](CC(=O)NCc1cccc3ccccc13)C2	none (no result: CendR NRP1 mod)
